Results: ChEMBL document CHEMBL4689842, “EUbOPEN Chemogenomics Library wave 1” (2021)

What was measured:
Format in all cases: toxicity, cell-based
Fibroblast [1] = test: Multiplex assay against human fibroblast
In short: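 Four dyes were applied at seeding to live cells: Hoechst33342, BioTracker Green Microtubule Cytoskeleton Dye, MitoTracker Red and Annexin V Alexa Fluor 680. Imaging after compound addition used a CQ1 microscope at 37°C and 5% CO2. CellPathfinder machine-learning gating then sorted cells into Hoechst high-intensity objects or normal cells, normal cells into healthy, pyknosed or fragmented nuclei, and pyknosed cells into mitotic or apoptotic, with tubulin, mitochondrial-mass and membrane-permeability phenotypes given as per cents of healthy-nucleus cells.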

HEK-293T = test: Incucyte cell viability with HEK293T; settings: human, 10 µM, compound concentration 10 uM; also: filed as whole numbers so only -1 and 0 and 1 occur
Fibroblast [2] = test: Incucyte cell viability with human fibroblast; settings: 10 µM, compound concentration 10 uM; also: filed as whole numbers so only -1 and 0 and 1 occur
U2OS = test: Incucyte cell viability with U2OS; settings: human, 10 µM, compound concentration 10 uM; also: filed as whole numbers so only -1 and 0 and 1 occur
[3] = 12 h, 1 µM, compound concentration 1 uM, replicate 1
[4] = 12 h, 1 µM, compound concentration 1 uM, replicate 2
[5] = 12 h, 10 µM, compound concentration 10 uM, replicate 1
[6] = 12 h, 10 µM, compound concentration 10 uM, replicate 2
[7] = 24 h, 1 µM, compound concentration 1 uM, replicate 1
[8] = 24 h, 1 µM, compound concentration 1 uM, replicate 2
[9] = 24 h, 10 µM, compound concentration 10 uM, replicate 1
[10] = 24 h, 10 µM, compound concentration 10 uM, replicate 2
[11] = 48 h, 1 µM, compound concentration 1 uM, replicate 1
[12] = 48 h, 1 µM, compound concentration 1 uM, replicate 2
[13] = 48 h, 10 µM, compound concentration 10 uM, replicate 1
[14] = 48 h, 10 µM, compound concentration 10 uM, replicate 2
[15] = 6 h, replicate number 1, timepoint 6 hours
[16] = 12 h, replicate number 1, timepoint 12 hours
[17] = 18 h, replicate number 1, timepoint 18 hours
[18] = 24 h, replicate number 1, timepoint 24 hours

SMILES: Cl.Cl.Nc1ncnc2c1c(-c1cccc(OCc3ccccc3)c1)cn2[C@H]1C[C@@H](CN2CCC2)C1
- Population Apoptotic (%) (Fibroblast [1]; [3]): 70%
- Population Fragmented Nuclei (%) (Fibroblast [1]; [3]): 31%
- Population Healthy Nuclei (%) (Fibroblast [1]; [3]): 48%
- Population Hoechst High Intensity Objects (%) (Fibroblast [1]; [3]): 22%
- Population Membrane Permeable-Phenotype (%) (Fibroblast [1]; [3]): 21%
- Population Mitochondria Different-Phenotype (%) (Fibroblast [1]; [3]): 9%
- Population Mitotic Cells (%) (Fibroblast [1]; [3]): 29%
- Population Normal (%) (Fibroblast [1]; [3]): 77%
- Population Pyknosed Nuclei (%) (Fibroblast [1]; [3]): 20%
- Population Tubulin-Different-Phenotype (%) (Fibroblast [1]; [3]): 53%
- Total Cell Count (Fibroblast [1]; [3]): 109
- Population Apoptotic (%) (Fibroblast [1]; [4]): 29%
- Population Fragmented Nuclei (%) (Fibroblast [1]; [4]): 11%
- Population Healthy Nuclei (%) (Fibroblast [1]; [4]): 67%
- Population Hoechst High Intensity Objects (%) (Fibroblast [1]; [4]): 6%
- Population Membrane Permeable-Phenotype (%) (Fibroblast [1]; [4]): 3%
- Population Mitochondria Different-Phenotype (%) (Fibroblast [1]; [4]): 71%
- Population Mitotic Cells (%) (Fibroblast [1]; [4]): 70%
- Population Normal (%) (Fibroblast [1]; [4]): 93%
- Population Tubulin-Different-Phenotype (%) (Fibroblast [1]; [4]): 52%
- Total Cell Count (Fibroblast [1]; [4]): 55
- Population Apoptotic (%) (Fibroblast [1]; [5]): 60%
- Population Fragmented Nuclei (%) (Fibroblast [1]; [5]): 24%
- Population Healthy Nuclei (%) (Fibroblast [1]; [5]): 39%
- Population Hoechst High Intensity Objects (%) (Fibroblast [1]; [5]): 38%
- Population Membrane Permeable-Phenotype (%) (Fibroblast [1]; [5]): 9%
- Population Mitochondria Different-Phenotype (%) (Fibroblast [1]; [5]): 50%
- Population Mitotic Cells (%) (Fibroblast [1]; [5]): 40%
- Population Normal (%) (Fibroblast [1]; [5]): 61%
- Population Pyknosed Nuclei (%) (Fibroblast [1]; [5]): 36%
- Population Tubulin-Different-Phenotype (%) (Fibroblast [1]; [5]): 77%
- Total Cell Count (Fibroblast [1]; [5]): 222
- Population Apoptotic (%) (Fibroblast [1]; [6]): 85%
- Population Fragmented Nuclei (%) (Fibroblast [1]; [6]): 22%
- Population Healthy Nuclei (%) (Fibroblast [1]; [6]): 47%
- Population Hoechst High Intensity Objects (%) (Fibroblast [1]; [6]): 8%
- Population Membrane Permeable-Phenotype (%) (Fibroblast [1]; [6]): 77%
- Population Mitochondria Different-Phenotype (%) (Fibroblast [1]; [6]): 97%
- Population Mitotic Cells (%) (Fibroblast [1]; [6]): 14%
- Population Normal (%) (Fibroblast [1]; [6]): 91%
- Population Pyknosed Nuclei (%) (Fibroblast [1]; [6]): 29%
- Population Tubulin-Different-Phenotype (%) (Fibroblast [1]; [6]): 97%
- Total Cell Count (Fibroblast [1]; [6]): 90
- Population Apoptotic (%) (Fibroblast [1]; [7]): 53%
- Population Fragmented Nuclei (%) (Fibroblast [1]; [7]): 29%
- Population Healthy Nuclei (%) (Fibroblast [1]; [7]): 57%
- Population Hoechst High Intensity Objects (%) (Fibroblast [1]; [7]): 26%
- Population Membrane Permeable-Phenotype (%) (Fibroblast [1]; [7]): 18%
- Population Mitochondria Different-Phenotype (%) (Fibroblast [1]; [7]): 3%
- Population Mitotic Cells (%) (Fibroblast [1]; [7]): 46%
- Population Normal (%) (Fibroblast [1]; [7]): 73%
- Population Pyknosed Nuclei (%) (Fibroblast [1]; [7]): 12%
- Population Tubulin-Different-Phenotype (%) (Fibroblast [1]; [7]): 53%
- Total Cell Count (Fibroblast [1]; [7]): 141
- Population Apoptotic (%) (Fibroblast [1]; [8]): 28%
- Population Fragmented Nuclei (%) (Fibroblast [1]; [8]): 13%
- Population Healthy Nuclei (%) (Fibroblast [1]; [8]): 64%
- Population Hoechst High Intensity Objects (%) (Fibroblast [1]; [8]): 6%
- Population Membrane Permeable-Phenotype (%) (Fibroblast [1]; [8]): 4%
- Population Mitochondria Different-Phenotype (%) (Fibroblast [1]; [8]): 68%
- Population Mitotic Cells (%) (Fibroblast [1]; [8]): 71%
- Population Normal (%) (Fibroblast [1]; [8]): 93%
- Population Pyknosed Nuclei (%) (Fibroblast [1]; [8]): 21%
- Population Tubulin-Different-Phenotype (%) (Fibroblast [1]; [8]): 39%
- Total Cell Count (Fibroblast [1]; [8]): 50
- Population Apoptotic (%) (Fibroblast [1]; [9]): 84%
- Population Fragmented Nuclei (%) (Fibroblast [1]; [9]): 18%
- Population Healthy Nuclei (%) (Fibroblast [1]; [9]): 40%
- Population Hoechst High Intensity Objects (%) (Fibroblast [1]; [9]): 48%
- Population Membrane Permeable-Phenotype (%) (Fibroblast [1]; [9]): 5%
- Population Mitochondria Different-Phenotype (%) (Fibroblast [1]; [9]): 59%
- Population Mitotic Cells (%) (Fibroblast [1]; [9]): 15%
- Population Normal (%) (Fibroblast [1]; [9]): 51%
- Population Pyknosed Nuclei (%) (Fibroblast [1]; [9]): 41%
- Population Tubulin-Different-Phenotype (%) (Fibroblast [1]; [9]): 67%
- Total Cell Count (Fibroblast [1]; [9]): 178
- Population Apoptotic (%) (Fibroblast [1]; [10]): 92%
- Population Fragmented Nuclei (%) (Fibroblast [1]; [10]): 21%
- Population Healthy Nuclei (%) (Fibroblast [1]; [10]): 35%
- Population Hoechst High Intensity Objects (%) (Fibroblast [1]; [10]): 9%
- Population Membrane Permeable-Phenotype (%) (Fibroblast [1]; [10]): 93%
- Population Mitochondria Different-Phenotype (%) (Fibroblast [1]; [10]): 96%
- Population Mitotic Cells (%) (Fibroblast [1]; [10]): 7%
- Population Normal (%) (Fibroblast [1]; [10]): 90%
- Population Pyknosed Nuclei (%) (Fibroblast [1]; [10]): 42%
- Population Tubulin-Different-Phenotype (%) (Fibroblast [1]; [10]): 96%
- Total Cell Count (Fibroblast [1]; [10]): 104
- Population Apoptotic (%) (Fibroblast [1]; [11]): 83%
- Population Fragmented Nuclei (%) (Fibroblast [1]; [11]): 36%
- Population Healthy Nuclei (%) (Fibroblast [1]; [11]): 56%
- Population Hoechst High Intensity Objects (%) (Fibroblast [1]; [11]): 28%
- Population Membrane Permeable-Phenotype (%) (Fibroblast [1]; [11]): 12%
- Population Mitotic Cells (%) (Fibroblast [1]; [11]): 16%
- Population Normal (%) (Fibroblast [1]; [11]): 71%
- Population Pyknosed Nuclei (%) (Fibroblast [1]; [11]): 6%
- Population Tubulin-Different-Phenotype (%) (Fibroblast [1]; [11]): 33%
- Total Cell Count (Fibroblast [1]; [11]): 132
- Population Apoptotic (%) (Fibroblast [1]; [12]): 50%
- Population Fragmented Nuclei (%) (Fibroblast [1]; [12]): 32%
- Population Healthy Nuclei (%) (Fibroblast [1]; [12]): 65%
- Population Hoechst High Intensity Objects (%) (Fibroblast [1]; [12]): 22%
- Population Membrane Permeable-Phenotype (%) (Fibroblast [1]; [12]): 9%
- Population Mitochondria Different-Phenotype (%) (Fibroblast [1]; [12]): 5%
- Population Mitotic Cells (%) (Fibroblast [1]; [12]): 50%
- Population Normal (%) (Fibroblast [1]; [12]): 77%
- Population Pyknosed Nuclei (%) (Fibroblast [1]; [12]): 1%
- Population Tubulin-Different-Phenotype (%) (Fibroblast [1]; [12]): 54%
- Total Cell Count (Fibroblast [1]; [12]): 145
- Population Apoptotic (%) (Fibroblast [1]; [13]): 94%
- Population Fragmented Nuclei (%) (Fibroblast [1]; [13]): 34%
- Population Healthy Nuclei (%) (Fibroblast [1]; [13]): 25%
- Population Hoechst High Intensity Objects (%) (Fibroblast [1]; [13]): 32%
- Population Membrane Permeable-Phenotype (%) (Fibroblast [1]; [13]): 0%
- Population Mitochondria Different-Phenotype (%) (Fibroblast [1]; [13]): 79%
- Population Mitotic Cells (%) (Fibroblast [1]; [13]): 5%
- Population Normal (%) (Fibroblast [1]; [13]): 67%
- Population Pyknosed Nuclei (%) (Fibroblast [1]; [13]): 40%
- Population Tubulin-Different-Phenotype (%) (Fibroblast [1]; [13]): 79%
- Total Cell Count (Fibroblast [1]; [13]): 139
- Population Apoptotic (%) (Fibroblast [1]; [14]): 81%
- Population Fragmented Nuclei (%) (Fibroblast [1]; [14]): 14%
- Population Healthy Nuclei (%) (Fibroblast [1]; [14]): 34%
- Population Hoechst High Intensity Objects (%) (Fibroblast [1]; [14]): 47%
- Population Membrane Permeable-Phenotype (%) (Fibroblast [1]; [14]): 9%
- Population Mitochondria Different-Phenotype (%) (Fibroblast [1]; [14]): 68%
- Population Mitotic Cells (%) (Fibroblast [1]; [14]): 18%
- Population Normal (%) (Fibroblast [1]; [14]): 52%
- Population Pyknosed Nuclei (%) (Fibroblast [1]; [14]): 51%
- Population Tubulin-Different-Phenotype (%) (Fibroblast [1]; [14]): 63%
- Total Cell Count (Fibroblast [1]; [14]): 122
- Growth Rate (HEK-293T; [15]): 0
- Growth Rate (HEK-293T; [16]): 0
- Growth Rate (HEK-293T; [17]): 0
- Growth Rate (HEK-293T; [18]): 0
- Growth Rate (Fibroblast [2]; [15]): 0
- Growth Rate (Fibroblast [2]; [16]): 0
- Growth Rate (Fibroblast [2]; [17]): 0
- Growth Rate (Fibroblast [2]; [18]): 0
- Growth Rate (U2OS; 0 h, replicate number 1, timepoint 0 hours): 0
- Growth Rate (U2OS; [15]): 0
- Growth Rate (U2OS; [16]): 0
- Growth Rate (U2OS; 12 h, replicate number 2, timepoint 12 hours): 1
- Growth Rate (U2OS; [17]): 0
- Growth Rate (U2OS; 18 h, replicate number 2, timepoint 18 hours): 1
- Growth Rate (U2OS; [18]): 0
